Compound activity as filed in PubChem.
Sampled rows, rich in hits. Any-hit rate of the full collection: about 4.6%.
GPR7 antagonist = GPR7 receptor antagonists, primary screen, cell-based, fluorescence, single concentration; Neuropeptides B/W receptor type 1 (Homo sapiens), P48145; GPR7-expressing cells, fluorescence antagonist assay; inhibition, % at 4.4 µM; 290,000 compounds, 1.1% hits; AID 1861, 2009; in the data active = inhibition above about 16%, passing the limit was not always enough;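 also: cells stimulated with the agonist NPW; 0% = agonist with vehicle and 100% = vehicle without agonist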
CHO parental Ca = ATP-evoked calcium signal inhibitors, parental CHO, primary screen, counter-screen for OX1R antagonist project, cell-based, fluorescence, Fluo-8 calcium dye; parental CHO-K1, ATP-induced calcium, Fluo-8 fluorescence; inhibition, % at 5.6 µM; 330,000 compounds, 0.63% hits; AID 463079, 2010;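 active = inhibition above that plate's mean sample inhibition plus 3 SD, cut at about 26% in these data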;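 also: 0% = ATP-challenged DMSO wells and 100% = DMSO wells without ATP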
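Material: Parental CHO cells | Reagent: ATP | Compound dosing: Single nominal dose of 5.6 µM per compound | Detection: Intracellular calcium via Fluo-8 no-wash fluorescent dye | Read-out: % inhibition of ATP-induced calcium mobilization | Benchmarks: Low control ATP plus DMSO, high control DMSO only | Replicates: Singlicate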
OX1R antag-1 = antagonists of human orexin 1 receptor (OX1R). OX1R-expressing cells, FRET antagonist read-out. inhibition, % at 6.6 µM. Orexin/Hypocretin receptor type 1 (Homo sapiens), O43613. AID 485270, 2010. 330,000 compounds, 1.8% hits; in the data active = inhibition mostly above about 38%, no sharp cut-off; inactive = mostly below about 40%;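 also: 0% = agonist challenge alone and 100% = reference antagonist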
Target sequence (O43613 whole entry, looked up): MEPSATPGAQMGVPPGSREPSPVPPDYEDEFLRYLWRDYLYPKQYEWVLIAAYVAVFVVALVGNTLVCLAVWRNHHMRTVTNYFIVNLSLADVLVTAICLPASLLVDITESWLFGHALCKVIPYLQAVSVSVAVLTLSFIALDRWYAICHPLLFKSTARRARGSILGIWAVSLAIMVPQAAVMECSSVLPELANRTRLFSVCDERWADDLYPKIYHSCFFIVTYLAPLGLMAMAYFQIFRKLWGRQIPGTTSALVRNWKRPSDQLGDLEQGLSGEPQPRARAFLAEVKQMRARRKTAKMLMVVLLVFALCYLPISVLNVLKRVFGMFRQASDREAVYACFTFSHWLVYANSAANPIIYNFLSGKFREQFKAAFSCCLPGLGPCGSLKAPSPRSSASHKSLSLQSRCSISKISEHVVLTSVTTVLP
TAAR1 antag = human TAAR1 antagonists, primary screen, Fluo-8 calcium fluorescence, CHO RD-HGA16 cells; antagonist; inhibition, % at 3 µM; 360,000 compounds, 1.5% hits;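 active = inhibition above a per-plate cutoff, the mean inhibition of test compounds on that plate plus 3 SD, cut at about 49% in these data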;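 also: 0% = DMSO plus EC80 beta-PEA response and 100% = DMSO alone without agonist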
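Assay system: RD-HGA16 CHO cells with stable hTAAR1 and Gα16 / Reagent: EC80 β-phenethylamine stimulus / Doses: 3 µM, single point / Timing: dye loading 75 min at 37 °C, then 30 min room temperature / Measured by: Fluo-8 intracellular calcium dye fluorescence, real-time kinetic reads / Controls: vehicle wells and EC80 agonist wells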
OX1R antag-2 = OX1R (HCRTR1) antagonists, primary screen, fluorescence, CHO/OX1R cells, Fluo-8 calcium, orexin A. Orexin/Hypocretin receptor type 1 (Homo sapiens), O43613. Fluo-8 calcium fluorescence. inhibition, % at 5 µM. 330,000 compounds, 0.43% hits;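 active = inhibition above its plate's threshold, mean inhibition of all tested compounds on the plate plus 3 SD, cut at about 37% in these data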;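 also: 0% = orexin A challenge wells and 100% = SB-334867-A antagonist wells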
TAAR1 agonist = human TAAR1 agonists, primary screen, Fluo-8 calcium fluorescence, CHO RD-HGA16 cells; vehicle wells 0%, saturating PEA agonist 100%; 360,000 compounds, 0.99% hits; Trace amine-associated receptor 1 (Homo sapiens), Q96RJ0; activation, % at 3 µM; AID 624467, 2012;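 active = activation above the mean activation of all test compounds in the run plus 3 SD, cut at about 38% in these data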
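Test system: RD-HGA16 (CHO) cells co-expressing Gα16 and hTAAR1 / Benchmarks: DMSO vehicle as 0%, PEA at EC100 as 100% / Repeats: no replicates (n 1) / Measure: % activation from peak over basal fluorescence ratio, DMSO-to-PEA scaled / Timing: 17-24 h plating, Fluo-8 75 min 37 °C, 30 min RT / Technique: kinetic Fluo-8 calcium fluorescence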
GPR7 antag cf = GPR7 receptor antagonists, confirmation, cell-based, fluorescence, single concentration; shares compounds with GPR7 antagonist; GPR7-expressing cells, calcium fluorescence antagonist mode; inhibition, % at 4.4 µM; 2,400 compounds, 52% hits; AID 1952, 2009; in the data active = inhibition above about 24%;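 also: stimulated with the GPR7 agonist NPW; 0% = agonist plus vehicle and 100% = vehicle alone without agonist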
MCHR1 antagonist = MCHR1 antagonists in cells, counter-screen for GPR7 antagonist project, cell-based, fluorescence, human | shares compounds with GPR7 antagonist | MCHR1-expressing cells, fluorescence antagonist assay | inhibition, % at 4.4 µM | 2,400 compounds, 62% hits | AID 2148, 2009; in the data active = inhibition above about 22%;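 also: 0% = vehicle with agonist and 100% = vehicle without agonist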
An asterisk follows results filed as active; · = not tested or not shown.

SMILES | GPR7 antagonist | CHO parental Ca | OX1R antag-1 | TAAR1 antag | OX1R antag-2 | TAAR1 agonist | GPR7 antag cf | MCHR1 antagonist
COc1ccc(-c2onc(C)c2-c2cnn(-c3ccccc3)c2)c(O)c1C | 31.6* | -12.7 | 19.6 | -4.2 | -29.8 | -0.8 | 24.8* | 34.4*
Cc1cc(O)c(C(C)C)cc1C1(c2cc(C(C)C)c(O)cc2C)OC(=O)c2ccccc21 | 28.0 | 0.7 | 0.2 | -34.6 | -4.8 | 1.6 | 17.3 | 13.8
CCNS(=O)(=O)c1ccc(C(=O)OCc2cc(=O)oc3cc(OC)ccc23)cc1 | -4.3 | -9.6 | 13.4 | 11.5 | -15.4 | 2.6 | · | ·
Cc1cccc(C(=O)N2CCCC(N3CCN(Cc4ccc5c(c4)OCO5)CC3)C2)n1 (stereo not drawn) | 27.4* | -14.7 | 10.8 | -9.7 | -43.7 | 4.0 | -11.2 | 1.6
Cc1nc(NC(C)c2ccccc2)c2c3c(sc2n1)CCC3 (stereo not drawn) | 26.9* | -15.2 | 12.2 | · | -34.3 | · | 28.1* | 29.4*
COc1ccc(/C=C/C(=O)OCC(=O)NC2CCCC(C)C2C)c(OC)c1 (stereo not drawn) | · | -14.9 | 9.9 | -2.2 | 3.5 | -1.7 | · | ·
CCSc1nsc(NC(=O)Nc2ccc(F)cc2F)n1 | 53.9* | 73.8* | 42.6* | · | 15.2 | · | 51.6* | 55.3*
Cc1cccc(C)c1NC(=O)CN(C)CC(=O)Nc1ccccc1Oc1ccccc1 | 32.0* | -20.0 | 21.1 | 6.5 | -10.3 | 6.5 | 26.5* | 26.0*
O=C(NN1C(=O)C2C3C=CC(C3)C2C1=O)c1ccncc1 (stereo not drawn) | 3.1 | -9.5 | 4.0 | -15.3 | 3.8 | 1.2 | · | ·
Cc1nn(Cc2c(F)c(F)c(F)c(F)c2F)c(C)c1NC(=O)c1cccc(COc2ccccc2Cl)c1 | -6.3 | -23.1 | 1.4 | -5.0 | -26.5 | 3.0 | · | ·
CN1OC[C@@H]2CN(S(=O)(=O)c3ccccc3)[C@H](c3ccccc3Br)C[C@@H]21 | · | · | · | -17.6 | · | 3.5 | · | ·
CCOc1cc(S(=O)(=O)N2CCCCC2)ccc1Cl | 25.3* | -24.0 | 14.5 | 2.2 | -31.0 | -3.6 | -7.8 | 28.3*
CC(C)[C@@H]1CC[C@@H](C)C[C@H]1OC(=O)C[n+]1cc(-c2ccc(Cl)cc2)n2c1CCCCC2 | 58.2* | 9.6 | 7.3 | -23.5 | 9.2 | 7.8 | 64.9* | 83.5*
COCCN(C(=O)c1csnn1)C(C(=O)NC1CCCCC1)c1ccc(C)cc1 (stereo not drawn) | -5.7 | -14.8 | 11.5 | -0.7 | -16.7 | -2.8 | · | ·
COc1ccc(C(CCNCc2ccc(OC(C)C)cc2)C(C)C)cc1 (stereo not drawn) | 26.6* | 27.0* | 9.4 | 11.0 | -13.6 | 23.2 | 50.8* | 70.3*
O=C(c1c(F)c(F)c(F)c(F)c1F)N1CCN(c2cccc(C(F)(F)F)c2)CC1 | -11.6 | 0.9 | 18.7 | 8.2 | -2.0 | 1.1 | · | ·
O=C(COC(=O)/C=C/c1ccc(C(F)(F)F)cc1)NCc1ccco1 | -19.3 | 0.8 | 3.6 | -36.1 | -15.2 | 1.2 | · | ·
Cc1ccn2c(CC(C)(C)C)c(-c3ccc(F)cc3)nc2c1 | · | · | · | -21.2 | · | -1.9 | · | ·
COc1ccc(NC(=O)C2(C)Cc3c(-c4ccc(N(C)C)cc4)ccnc3O2)cc1 (stereo not drawn) | · | · | · | -23.1 | · | 1.1 | · | ·
CC(CCn1cccn1)NC(=O)c1cc(COc2ccc(F)cc2Cl)on1 (stereo not drawn) | 33.8* | -9.9 | -3.6 | 9.0 | -26.3 | 1.9 | -7.2 | 13.6
CC(=O)c1ccc(-n2nnnc2SCC(=O)N2CCc3ccccc3C2)cc1 | 29.1* | · | · | 9.0 | · | 16.1 | 9.7 | 11.9
Cc1ccc(N2C(=O)NC(NS(=O)(=O)c3ccccc3)(C(F)(F)F)C2=O)cc1C (stereo not drawn) | -9.9 | 2.4 | 12.5 | -13.1 | -5.6 | 2.7 | · | ·
